# Out of some 65,000 compounds screened, about 1,200 (1.8%) were called active.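 The calls were made as follows: active = activation above the mean activation of all tested compounds plus 3 SD (cut at about 50% in these data); inactive = the rest.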 The list comes from a sample in which actives are over-represented; it also holds similar structures and randomly drawn compounds.
# Target: Steroidogenic factor 1 (Homo sapiens) (UniProt Q13285)
# Assay: SF-1 ligand-binding domain transactivation enhancers – cell-based, CHO-K1, Gal4-SF-1 LBD, luciferase luminescence, primary screen (AID 522)
# Conditions: CHO-K1 Gal4-SF-1 LBD luciferase reporter; at 10 µM; stronger effect = higher value; % increase over DMSO SF-1-specific signal
# How it was run: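 material = CHO-K1 cells with Gal4–hSF-1 LBD chimera plus Gal4-driven luciferase | compound = 10 µM single point, 1% DMSO | incubation = 20 h compound exposure at 37 °C after 1 h cell settling | measured by = SteadyLite luciferase luminescence | evaluation = percent activation relative to DMSO median and mock-transfected background | control set = DMSO negative control and −SF1 background wells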
# Chain of Steroidogenic factor 1 (Homo sapiens) (Q13285 whole entry, looked up, the tested form may be a part): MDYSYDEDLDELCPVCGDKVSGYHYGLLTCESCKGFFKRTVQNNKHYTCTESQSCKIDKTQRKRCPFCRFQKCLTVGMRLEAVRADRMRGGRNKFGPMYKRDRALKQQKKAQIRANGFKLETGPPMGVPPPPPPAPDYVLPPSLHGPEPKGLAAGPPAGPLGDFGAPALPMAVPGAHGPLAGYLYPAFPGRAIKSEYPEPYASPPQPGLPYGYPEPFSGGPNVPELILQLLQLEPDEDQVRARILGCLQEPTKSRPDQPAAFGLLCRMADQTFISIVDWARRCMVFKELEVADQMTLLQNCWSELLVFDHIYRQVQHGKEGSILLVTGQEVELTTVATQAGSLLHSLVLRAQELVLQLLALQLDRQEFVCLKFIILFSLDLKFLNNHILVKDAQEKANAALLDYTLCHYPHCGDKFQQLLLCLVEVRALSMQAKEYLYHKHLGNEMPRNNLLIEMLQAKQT
row,Structure (SMILES),activation
1,CC(C)(C)NC(=O)Cn1nnc(-c2ccccc2Cl)n1,50% (active)
2,CCOC(=O)c1cn(CC(=O)Nc2ccc(C(C)C)cc2)nn1,3.2% (inactive)
3,CCOC(=O)C1CCCN(C(=O)c2ccc(CS(=O)(=O)c3ccc(Br)cc3)o2)C1 (configuration not stated),19.7% (inactive)
4,CCCCCCOC(=O)NCC(O)c1ccccc1 (configuration not stated),52.5% (active)
5,Cc1ccc(N2C(=O)c3ccccc3C2(O)c2ncc[nH]2)cc1 (configuration not stated),6.2% (inactive)
6,O=C(OCC(=O)N1CCCC1)c1ccco1,14.1% (inactive)
7,CCOC(=O)c1cc(C)sc1NC(=O)C1CCC1,9.7% (inactive)
8,COc1cc(OC)c(C(=O)NC2CCCCCC2)cc1OC,2% (inactive)
9,O=C(c1cc(-c2cccs2)on1)N1CCCCC1,41.3% (inactive)
10,CC(C)Cc1cc(C(=O)NCCc2ccccc2)no1,80.7% (active)
11,CCC(Oc1ccccc1)C(=O)NCc1cccnc1 (configuration not stated),-4.9% (inactive)
12,Cc1ccc(C(=O)Nc2nnc(-c3cccs3)s2)cc1C,80.9% (active)
13,CC(=O)c1cc(C#N)c(SCC(=O)C(C)(C)C)nc1C,57.1% (active)
14,O=C(Cc1nn[nH]n1)NCCC1=CCCCC1,3.7% (inactive)
15,CN(C(=O)CSc1nnnn1-c1ccccc1)C1CCCCC1,34.6% (inactive)
16,CCOC(=O)CSc1nnc(CNc2nc(-c3ccccc3)cs2)n1C,11.1% (inactive)
17,O=C(Cn1nnc(-c2ccccc2)n1)NCc1ccccc1,8.3% (inactive)
18,Cc1nc2ccc(C(=O)N3CCSCC3)cc2s1,0.4% (inactive)
19,COCCOC(=O)C1=C(C)Nc2nc(C)nn2C1c1ccccc1 (configuration not stated),4.8% (inactive)
20,O=C(CSc1nc2[nH]ncc2c(=O)n1-c1ccccc1)N1CCCc2ccccc21,22.2% (inactive)
21,CC(=O)Nc1ccc(S(=O)(=O)N2CCN(C3CCCCCCC3)CC2)cc1,-6.4% (inactive)

row,Structure (SMILES),activation
1,CCN(CC)c1ccc(C(=O)OCC(=O)c2ccco2)cc1,53.6% (active)
2,CS(=O)(=O)c1ccc2nc(NC(=O)CN3CCCCCC3)sc2c1,-3.6% (inactive)
3,Cc1ccc(S(=O)(=O)NCc2cn3ccsc3n2)c(C)c1,-0.8% (inactive)
4,CCSc1nc(C)nc2c1oc1ccccc12,-10.2% (inactive)
5,C=CCn1c(=O)c2ccccc2n2c(SCC(=O)N3CCCc4ccccc43)nnc12,-8.3% (inactive)
6,N#CC1=C(N)C(C#N)(C#N)[C@H](c2ccsc2)[C@H]2COCC=C12,-1.6% (inactive)
7,CCOc1ccc(Nc2oc(Cc3ccccc3)nc2C#N)cc1,39.8% (inactive)
8,Cn1c(=NC(=O)C2CC2)sc2cc(F)cc(F)c21,-2% (inactive)
9,Cc1cc(C)nc(N2CCN(c3ncnc4c3oc3ccccc34)CC2)n1,-8.8% (inactive)
10,O=C(c1cnn2ccccc12)N1CCc2ccccc21,111% (active)
11,CN(C(=O)COc1ccccc1)c1nnc(-c2ccncc2)s1,-6.7% (inactive)
12,COC(=O)[C@H](C(C)C)n1c(C)c(C(C)=O)c(C(C)=O)c1C,5.7% (inactive)
13,Cc1ccnc(NC(=O)c2ccc(NC(=O)c3ccco3)cc2)c1,46.9% (inactive)
14,Cc1cccc(NC(=O)c2ccc3ccccc3n2)n1,98.6% (active)
15,CCC(=O)Nc1cccc(NC(=O)c2cccnc2)c1,-0.4% (inactive)
16,COc1ccc(S(=O)(=O)NC2(C(F)(F)F)N=C3SCCN3C2=O)cc1 (configuration not stated),19.3% (inactive)
17,CC(C)C(=O)Nc1cccc(C(=O)Nc2ccc3c(c2)OCO3)c1,55% (active)
18,COc1cc(-c2nc(-c3ccncc3)no2)cc(OC)c1OC,-2.5% (inactive)
19,Cc1cccc(N2CCN(S(=O)(=O)c3ccc4c(c3)c(=O)n(C)c(=O)n4C)CC2C)c1 (configuration not stated),3.8% (inactive)
20,CCc1nnc(NC(=O)CCC(=O)O)s1,-8.1% (inactive)
21,COc1ccccc1CNC(=O)CCn1c(=O)sc2ccccc21,-21.4% (inactive)

row,Structure (SMILES),activation
1,COc1ccc2nc(NC(=O)c3ccc(Br)s3)sc2c1,72.8% (active)
2,O=C(COc1cccc(-n2cnnn2)c1)NCCC1=CCCCC1,-3.3% (inactive)
3,CC(C)NC(=O)CCCn1c(=S)[nH]c2cc3c(cc2c1=O)OCO3,2.9% (inactive)
4,COc1ccc(C(=O)Nc2ccc3c(c2)OCO3)cc1OC,55% (active)
5,CCOc1cc(N2CCOCC2)c(OCC)cc1NC(=O)COc1cccc2cccnc12,8.2% (inactive)
6,CCCC(=O)Nc1cccc(-c2cn3ccsc3n2)c1,45.8% (inactive)
7,O=C(NCCCN1CCOCC1)c1cc(-c2ccc(Cl)cc2)on1,-2.4% (inactive)
8,CCc1nnc(NC(=O)c2c(O)c3c([nH]c2=O)CCCC3)s1,29.1% (inactive)
9,CC(NC(=O)COc1ccccc1)C(=O)NC1=NCCS1 (configuration not stated),-0.2% (inactive)
10,CS(=O)(=O)c1ccc2nc(NC(=O)C3C4C=CC(C4)C3C(=O)O)sc2c1 (configuration not stated),8.1% (inactive)
11,O=C(NC1=NCCS1)c1ccc(Cl)s1,66.2% (active)
12,COc1ccc(CNC(=O)C2CCN(S(=O)(=O)N3CCOCC3)CC2)cc1,18.7% (inactive)
13,CC(C)CNC(=O)c1cc(-c2ccc(Br)cc2)on1,52.5% (active)
14,CCc1nnc(NC(=O)c2cccs2)s1,50% (active)
15,c1ccc(Nc2nc(-c3ccncc3)cs2)nc1,36.9% (inactive)
16,COc1cc(C2C(C(=O)c3ccc(C)o3)=C(O)C(=O)N2CCc2ccccc2)ccc1O (configuration not stated),8.7% (inactive)
17,CCn1c(COc2ccc(OC)cc2)nnc1SCC(=O)Nc1cc(OC)ccc1OC,-13.5% (inactive)
18,CCCCOc1ccc(NC(=O)CSCC(=O)OCC)cc1,-6.4% (inactive)
19,Fc1cc(F)c2nc(N3CCOCC3)sc2c1,52.6% (active)
20,CCOC(=O)c1ccn(-c2nc(-c3ccco3)cc(C(F)(F)F)n2)n1,0.6% (inactive)
21,COc1ccccc1N1CCN(C(=O)c2cc(-c3ccc(Br)cc3)on2)CC1,3.2% (inactive)

row,Structure (SMILES),activation
1,CC(=NCC1CCCO1)c1c(O)[nH]c(=O)[nH]c1=O (configuration not stated),12.9% (inactive)
2,O=C(c1cccnc1NCc1ccccc1)N1CCOCC1,-2.1% (inactive)
3,CCc1ccccc1NC(=O)c1cccs1,-5.6% (inactive)
4,O=C(Nc1cccc2cccnc12)c1cccc(N2C(=O)CCC2=O)c1,9% (inactive)
5,Cc1ccccc1-c1nnn(CC(=O)c2ccc(S(=O)(=O)N3CCCC3)cc2)n1,-10.4% (inactive)
6,CCOc1ccccc1Nc1nnc(SCC(=O)Nc2cc(C)on2)s1,-12.5% (inactive)
7,COc1ccc(NC(=O)c2cccc(NC(=O)c3ccco3)c2)c(OC)c1,-29.9% (inactive)
8,Cc1ccccc1Cn1c(=O)[nH]c2ccccc21,-12.9% (inactive)
9,C=C(C)Cn1c(SCC(=O)NCc2ccco2)nc2sc3c(c2c1=O)CCC3,-1.8% (inactive)
10,COc1ccccc1Cc1nc(-c2ccc(C)cc2)no1,16.4% (inactive)
11,O=C(Nc1nnc(CCc2ccccc2)s1)C1CCCO1 (configuration not stated),21.6% (inactive)
12,CCCC(=O)N=c1sc2cccc(F)c2n1C,17.9% (inactive)
13,CC(Cc1cccs1)NC(=O)NC1CCCCC1 (configuration not stated),41.1% (inactive)
14,Cc1ccc(S(=O)(=O)Nc2ccc3ncccc3c2)cc1,-16.8% (inactive)
15,Cn1c(COc2ccc(Cl)cc2)nc2ccccc2c1=O,45% (inactive)
16,COC(=O)Cc1cc(=O)n(-c2nc3ccccc3s2)[nH]1,-3% (inactive)
17,N#Cc1c(NC(=O)CCCN2C(=O)c3ccccc3C2=O)oc(-c2ccccc2)c1-c1ccccc1,12.7% (inactive)
18,Cc1cc(Br)ccc1NC(=O)C1CCCO1 (configuration not stated),-10.5% (inactive)
19,COc1ccc(-c2nc(-c3ccccc3)no2)c(OC)c1,-82.9% (inactive)

# Source: PubChem BioAssay AID522 (The Scripps Research Institute Molecular Screening Center, 2006)
